target: T1, Phosphoglycerate kinase (Saccharomyces cerevisiae S288c, UniProt P00560); test: Dissociation constant of phosphoglycerate kinase (PGK) at pH (3.0-11.0) was determined
T1 sequence (P00560 whole entry): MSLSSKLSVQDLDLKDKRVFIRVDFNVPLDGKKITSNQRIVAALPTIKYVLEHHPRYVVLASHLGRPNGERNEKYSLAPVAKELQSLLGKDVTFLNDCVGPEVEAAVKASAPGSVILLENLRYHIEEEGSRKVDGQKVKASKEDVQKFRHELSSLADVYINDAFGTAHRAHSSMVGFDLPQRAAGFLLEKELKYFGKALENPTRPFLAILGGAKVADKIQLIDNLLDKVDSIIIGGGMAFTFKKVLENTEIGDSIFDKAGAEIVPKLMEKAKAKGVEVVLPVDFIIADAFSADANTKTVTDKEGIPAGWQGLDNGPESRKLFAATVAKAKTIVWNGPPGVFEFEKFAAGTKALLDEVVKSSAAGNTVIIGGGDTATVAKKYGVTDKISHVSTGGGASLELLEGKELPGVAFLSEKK
Procedure, shortened: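 Free bisphosphonic acids in stirred solution were titrated from pH 11 down to pH 3 by controlled addition of 0.1 M HCl using an autotitrator with a combined glass electrode. The titration curves were plotted over pH 3–11, and successive pKa values of the phosphonic acid groups were calculated from the experimental data.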

Structure (SMILES) | Kd
O=C(CCP(=O)(O)O)CP(=O)(O)O | 2 µM
O=C(NCCP(=O)(O)O)C(F)(F)P(=O)(O)O | 6 µM
O=C(CCC(F)(F)P(=O)(O)O)C(F)(F)P(=O)(O)O | 5 µM
O=C(CCCP(=O)(O)O)CP(=O)(O)O | 19 µM
O=C(CCCP(=O)(O)O)C(F)(F)P(=O)(O)O | 76 µM
O=P(O)(O)C(F)(F)C(O)(O)C(F)(F)P(=O)(O)O | 72 µM
O=C(CP(=O)(O)O)NCC(F)(F)P(=O)(O)O | 2 µM
O=P(O)(O)C(F)(F)CCCCC(F)(F)P(=O)(O)O | 1000 µM
O=P(O)(O)CCCCC(F)(F)P(=O)(O)O | 4 µM
O=P(O)(O)C(F)(F)COCC(F)(F)P(=O)(O)O | 265 µM
O=C(CP(=O)(O)O)NCCP(=O)(O)O | 675 µM
O=C(CCP(=O)(O)O)C(F)(F)P(=O)(O)O | 3 µM
O=P(O)(O)CCCCCCP(=O)(O)O | 2130 µM
